According to ChEMBL document CHEMBL1122589 (J Med Chem, 1984):
Activity calls are given as the source filed them. The rule behind the calls is not given here.

Columns and labels:
P388 = assay: Dose of drug given intraperitoneally on days 1, 5, and 9 that provides the highest ILS value in mice bearing 10E6 ip inoculated P388 leukemia cells in vivo
L1210 [1] = assay: In vitro concentration required to inhibit the growth of L1210 cells in culture by 50% following a 48 hr exposure.; format: functional; details: Mus musculus, L1210, 48 h; read-out: ID50 (the source's name)
Nucleic Acid = assay: Binding constant for DNA by ethidium bromide displacement; format: nucleic-acid assay
Mus musculus [2] = species on record: Mus musculus; assay: Percentage increase in life span of drug-treated tumor bearing controls was determined; format: functional
How it was run: (§1)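 Survival of drug-treated mice bearing ip-inoculated leukemia was compared with untreated tumor-bearing controls. The result is expressed as percentage increase in life span (ILS), and a value above 20% was taken as statistically significant.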

L1210 [3] = assay: Dose of drug given intraperitoneally on a qd 1-5 schedule that provides the highest ILS value in mice bearing 10E6 ip inoculated L1210 leukemia cells; format: functional, Mus musculus
How it was run: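 Mice inoculated ip with 10⁶ L1210 leukemia cells; drug given ip daily on days 1-5 (qd 1-5). Optimal dose, in mg/kg/day, is the dose giving the highest increase in life span (ILS).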

L1210 [4] = assay: Potency against L1210 leukemia cells in culture in vitro according to the NCI protocols Nanomolar concentration required to inhibit the growth of L1210 cells in culture by 50% following a 48 hr exposure; format: functional; details: Mus musculus, L1210, 48 h; read-out: ID50 (the source's name)
How it was run: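 L1210 leukaemia cells were grown in culture and exposed to drug for 48 h. The value is the drug concentration giving 50% growth inhibition, expressed in nanomolar.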

[5] = Dissociation constant in aqueous DMF.; format: physicochemical
How it was run: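 pKa obtained by UV spectroscopy in 20% aqueous DMF.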

Mus musculus [6] = species on record: Mus musculus; assay: Percentage increase in life span of drug-treated tumor bearing controls was determined no. in parentheses =no. of animals out of a 6 group that survived indefinitely; format: functional
How it was run: as §1

Mus musculus [7] = species on record: Mus musculus; assay: Percentage increase in life span of drug-treated tumor bearing controls was determined; IN- Inactive at the highest dose tested; format: functional, organism-based
Mus musculus [8] = assay: Dose of drug given intraperitoneally on days 1, 5, and 9 that provides the highest ILS value in mice bearing 10E6 ip inoculated P388 leukemia cells in vivo
Mus musculus [9] = species on record: Mus musculus; assay: Percentage increase in life span of drug-treated tumor bearing controls was determined no. in parentheses are the animals (out of a group of 6) that survived indefinitely; format: functional
How it was run: as §1

| SMILES | OD (P388) | IC50 (L1210 [1]) | Log K (Nucleic Acid) | ILS (Mus musculus [2]) | OD (L1210 [3]) | further results |
| --- | --- | --- | --- | --- | --- | --- |
| CS(=O)(=O)Nc1ccc(Nc2c3ccccc3nc3ccccc23)c(NC2CCCCC2)c1 | 45 mg/kg | 470 nM | 6.3 | – | – | – |
| CCCCCCS(=O)(=O)Nc1ccc(Nc2c3ccccc3nc3ccccc23)c(NC)c1 | 100 mg/kg | 443 nM | 6.41 | 36% | – | – |
| Cc1cc(NS(C)(=O)=O)ccc1Nc1c2ccccc2nc2ccccc12 | – | 120 nM | 5.74 | 106% | 97 mg/kg | – |
| CCCCCNc1cc(NS(C)(=O)=O)ccc1Nc1c2ccccc2nc2ccccc12 | 30 mg/kg | – | 6.42 | – | – | IC50 (L1210 [4]): 117 nM |
| CCCCNc1cc(NS(C)(=O)=O)ccc1Nc1c2ccccc2nc2ccccc12 | 45 mg/kg | 185 nM | 6.36 | – | – | – |
| CC(=O)NNc1cc(NS(C)(=O)=O)ccc1Nc1c2ccccc2nc2ccccc12 | – | > 1500 nM | 5.89 | – | – | – |
| CS(=O)(=O)Nc1ccc(Nc2c3ccccc3nc3ccccc23)c(NCCO)c1 | 45 mg/kg | 86 nM | 6.49 | 89% | – | – |
| CS(=O)(=O)Nc1ccc(Nc2c3ccccc3nc3ccccc23)c(N)c1 | – | 1200 nM | 6.28 | 106% | 45 mg/kg | – |
| CCCS(=O)(=O)Nc1ccc(Nc2c3ccccc3nc3ccccc23)c(NC)c1 | 20 mg/kg | 86 nM | 6.61 | 73% | – | – |
| CC(C)Oc1cc(NS(C)(=O)=O)ccc1N=c1c2ccccc2[nH]c2ccccc12 | – | > 1700 nM | 5.17 | – | >500 mg/kg | pKa [5]: 7.51 |
| CCS(=O)(=O)Nc1ccc(Nc2c3ccccc3nc3ccccc23)c(NC)c1 | 13.3 mg/kg | 43 nM | 6.62 | 99% | – | – |
| CS(=O)(=O)Nc1ccc(Nc2c3ccccc3nc3ccccc23)c(N2CCCCC2)c1 | 100 mg/kg | > 1600 nM | 5.69 | – | – | – |
| CS(=O)(=O)Nc1ccc(Nc2c3ccccc3nc3ccccc23)c(F)c1 | – | 800 nM | 5.65 | – | >500 mg/kg | pKa [5]: 6.62 |
| CS(=O)(=O)Nc1ccc(Nc2c3ccccc3nc3ccccc23)c(O)c1 | – | 4000 nM | 5.53 | 88% | 25 mg/kg | pKa [5]: 7.56 |
| CN(CCO)c1cc(NS(C)(=O)=O)ccc1Nc1c2ccccc2nc2ccccc12 | 100 mg/kg | 1400 nM | 5.52 | – | – | ILS (Mus musculus [6]): 100% |
| CCNc1cc(NS(C)(=O)=O)ccc1Nc1c2ccccc2nc2ccccc12 | 45 mg/kg | 229 nM | 6.54 | 69% | – | – |
| CCN(CC)c1cc(NS(C)(=O)=O)ccc1Nc1c2ccccc2nc2ccccc12 | 100 mg/kg | 4600 nM | 5.35 | – | – | – |
| CCOc1cc(NS(C)(=O)=O)ccc1Nc1c2ccccc2nc2ccccc12 | – | 600 nM | 5.68 | 29% | 250 mg/kg | pKa [5]: 7.55 |

| SMILES | OD (P388) | IC50 (L1210 [1]) | Log K (Nucleic Acid) | ILS (Mus musculus [2]) | OD (L1210 [3]) | further results |
| --- | --- | --- | --- | --- | --- | --- |
| CCCCCCNc1cc(NS(C)(=O)=O)ccc1Nc1c2ccccc2nc2ccccc12 | 60 mg/kg | 136 nM | 6.36 | – | – | – |
| CS(=O)(=O)Nc1ccc(Nc2c3ccccc3nc3ccccc23)c(Cl)c1 | – | 1300 nM | 5.45 | – | >500 mg/kg | – |
| CCCCCCCS(=O)(=O)Nc1ccc(Nc2c3ccccc3nc3ccccc23)c(NC)c1 | 45 mg/kg | 397 nM | 6.44 | 47% | – | – |
| CCCNc1cc(NS(C)(=O)=O)ccc1Nc1c2ccccc2nc2ccccc12 | 66 mg/kg | 286 nM | 6.57 | – | – | – |
| CS(=O)(=O)Nc1ccc(Nc2c3ccccc3nc3ccccc23)c(N2CCCC2)c1 | 45 mg/kg | 1300 nM | 5.49 | – | – | – |
| CS(=O)(=O)Nc1ccc(Nc2c3ccccc3nc3ccccc23)c([N+](=O)[O-])c1 | – | 9000 nM | 5.61 | – | >500 mg/kg | ILS (Mus musculus [7]): inactive |
| CS(=O)(=O)Nc1ccc(Nc2c3ccccc3nc3ccccc23)c(NCC(O)CO)c1 (stereo unspecified) | 45 mg/kg | 219 nM | 6.71 | 84% | – | – |
| CS(=O)(=O)Nc1ccc(Nc2c3ccccc3nc3ccccc23)c(OCCO)c1 | – | > 1700 nM | 5.91 | 67% | 62.5 mg/kg | pKa [5]: 7.53 |
| CCCCCCCCS(=O)(=O)Nc1ccc(Nc2c3ccccc3nc3ccccc23)c(NC)c1 | 30 mg/kg | 217 nM | 6.51 | 42% | – | – |
| CCCCS(=O)(=O)Nc1ccc(Nc2c3ccccc3nc3ccccc23)c(NC)c1 | 45 mg/kg | 102 nM | 6.66 | 67% | – | – |
| CS(=O)(=O)Nc1ccc(Nc2c3ccccc3nc3ccccc23)c(N2CCOCC2)c1 | 100 mg/kg | > 1600 nM | 5.26 | – | – | – |
| COc1cc(NS(C)(=O)=O)ccc1Nc1c2ccccc2nc2ccccc12 [AMSACRINE] | – | – | 5.57 | 114% | 6.7 mg/kg | – |
| CCCCCS(=O)(=O)Nc1ccc(Nc2c3ccccc3nc3ccccc23)c(NC)c1 | 20 mg/kg | 144 nM | 6.58 | 61% | – | – |
| CCCCCCCNc1cc(NS(C)(=O)=O)ccc1Nc1c2ccccc2nc2ccccc12 | 45 mg/kg | 181 nM | 6.54 | – | – | – |
| CS(=O)(=O)Nc1ccc(Nc2c3ccccc3nc3ccccc23)cc1 | – | 35 nM | – | 107% | 45 mg/kg | – |
| CN(C)c1cc(NS(C)(=O)=O)ccc1Nc1c2ccccc2nc2ccccc12 | 166 mg/kg | – | – | – | – | ILS (Mus musculus [6]): 210% |
| CNc1cc(NS(C)(=O)=O)ccc1Nc1c2ccccc2nc2ccccc12 | – | 71 nM | 6.42 | – | – | OD (Mus musculus [8]): 13.3 mg/kg; ILS (Mus musculus [9]): 152% |
